Values after ≈ are worked out from the molar mass of the structure shown.
Assays:
[1] = Kinetic aqueous solubility; type: physicochemical; settings: PBS buffer, pH 7.4, aqueous buffer, kinetic from dmso stock
In short: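 10 mM DMSO stocks were diluted into PBS pH 7.4 to a 500 μM target and shaken 2 h at room temperature. Samples were vacuum-filtered, diluted with acetonitrile to prevent precipitation, and scanned by UV-vis over 250–500 nm. Concentration was derived from a 3-point calibration at each compound's λmax.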

[2] = tested on: MCF7 (breast cancer) cells; assay: MTT antiproliferative assay, MCF7; type: cell-based, human; settings: for IC50: MCF-7, MTT, 72 h; for Lipophilic efficiency (LipE = pIC50 – logP): MCF-7
In short: (§1)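 Cells from ECACC were grown in MEM with 10% FBS, non-essential amino acids and penicillin-streptomycin, at 37 °C and 5% CO2. Cells were seeded at 5000 per well, left overnight, then exposed to test compound 72 h. MTT was added for 4 h, and formazan was dissolved in DMSO (60 min, 37 °C) and read at 545 nm. Compounds giving >50% inhibition at 10 μM were rerun over 0.1–30 μM for IC50. Two independent experiments used five wells each, with cisplatin as positive control.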

[3] = tested on: MDA-MB-231 (breast cancer) cells; assay: MTT antiproliferative assay, MDA-MB-231; type: cell-based, human; settings: for IC50: Homo sapiens, MDA-MB-231, 72 h, MDA-MB-231, MTT, 72 h; for Lipophilic efficiency (LipE = pIC50 – logP): MDA-MB-231
In short: as §1

[4] = tested on: A2780 (ovarian cancer) cells; assay: MTT antiproliferative assay, A2780; type: cell-based, human; settings: for Lipophilic efficiency (LipE = pIC50 – logP): A2780; for IC50: Homo sapiens, A2780, 72 h
In short: as §1

[5] = tested on: HeLa (cervical cancers) cells; assay: MTT antiproliferative assay, HeLa; type: cell-based, human; settings: for IC50: Homo sapiens, 72 h
In short: as §1

[6] = Intestinal-specific PAMPA; type: in vitro ADME; settings: pH 6.5
In short: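 Donor solutions at nominal 500 μM came from 10 mM DMSO stocks diluted in phosphate donor buffer, pH 6.5. The acceptor buffer held 5% DMSO. The membrane was phosphatidylcholine plus cholesterol in chloroform/dodecane/hexane (5:25:70 v/v). Plates were incubated 4 h at 37 °C, covered. Acceptor UV-vis absorbance was read over 250–500 nm. Pa was calculated by the Wohnsland–Faller equation from acceptor versus equilibrium absorbance at λmax.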

| SMILES | solubility kinetic at 2 h [1] [µM] | IC50 ([2]; Homo sapiens, MCF7, 72 h) [nM] | Lipophilic efficiency (LipE = pIC50 – logP) [2] | IC50 [3] [nM] | Lipophilic efficiency (LipE = pIC50 – logP) [4] | IC50 [4] [nM] | Lipophilic efficiency (LipE = pIC50 – logP) [5] | IC50 [5] [nM] | Papp at 4 h, 500 μM [6] [×10⁻⁶ cm/s] | Lipophilic efficiency (LipE = pIC50 – logP) [3] | IC50 [2] [nM] |
| --- | --- | --- | --- | --- | --- | --- | --- | --- | --- | --- | --- |
| COc1ccc(COC[C@@](O)(CNCc2ccc(F)cc2)[C@@H]2CC[C@@H](C)C[C@H]2OCc2ccc(OC)cc2)cc1 [Compound 51a] | 259 ± 1.3 (≈ 143 µg/mL) | 1600 | −0.84 | 1900 | −0.80 | 1500 | −1.08 | 2800 | 19.7 ± 1.6 |  |  |
| C[C@@H]1CC[C@@H]([C@@](C)(O)Cn2cnc3ccccc32)[C@H](OCc2ccccc2)C1 [Compound 15b] | 34.6 ± 1.1 (≈ 13.1 µg/mL) | 9400 | −0.10 | 27600 |  | 10900 | 0.06 | 6500 | 26.3 ± 4.6 |  |  |
| C[C@@H]1CC[C@@H]([C@](C)(O)CNCc2cccc(F)c2)[C@H](OCc2ccccc2)C1 [Compound 8a] | 31.8 ± 1 (≈ 12.3 µg/mL) | 3500 | 0.17 | 9900 | −0.25 | 9300 | 0.00 | 5200 | 9.8 ± 1.2 | −0.28 |  |
| C[C@@H]1CC[C@@H]([C@](O)(CNCc2ccccc2)COCc2ccc(F)cc2)[C@H](OCc2ccc(F)cc2)C1 [Compound 44a] | 163 ± 1.6 (≈ 83.1 µg/mL) | 880 | −0.59 | 1500 | −1.00 | 2200 | −0.78 | 1300 | 28.8 ± 2.9 | −0.81 |  |
| C[C@@H]1CC[C@@H]([C@](O)(CNCc2ccc(F)cc2)COCc2ccc(F)cc2)[C@H](OCc2ccc(F)cc2)C1 [Compound 45a] | 122 ± 4.5 (≈ 64.4 µg/mL) | < 1000 | −0.69 | 1800 | −1.12 | 2300 | −1.23 | 2900 | 33.3 ± 3 | −1.02 | 840 |
| COc1ccc(COC[C@@](O)(CNCc2ccccc2)[C@@H]2CC[C@@H](C)C[C@H]2OCc2ccc(OC)cc2)cc1 [Compound 50a] | 202 ± 1 (≈ 108 µg/mL) | 1400 | −0.83 | 2200 | −0.88 | 1600 | −1.23 | 3700 | 32.4 ± 7.6 | −1.01 |  |

— article PMC11168086 (RSC Advances, 2024)
